ChEMBL document CHEMBL2346663 (J Med Chem, 2013)

How the values were obtained:
[1] = test system: Rattus norvegicus; assay: Toxicity in Wistar Han rat assessed as mortality at 10 to 100 mg/kg, ip after 4 days; format: organism-based; set-up: dose 10-100 mg/kg, route intraperitoneal; details: in vivo, 96 h
[2] = test system: Rattus norvegicus; assay: Toxicity in Wistar Han rat at 10 mg/kg, ip; format: organism-based; set-up: dose 10 mg/kg, route intraperitoneal; details: in vivo
How it was run: (§1)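 Male Wistar Han rats (~285 g), 3 per group, given one i.p. dose in 2 ml alcohol/water 1:3 (v/v); vehicle-only controls. Doses were 10 or 100 mg/kg, or 1, 10 or 100 mg/kg, depending on the compound. Clinical signs recorded daily. Rats killed by exsanguination after 4 days, with gross organ examination at necropsy.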

[3] = biological target: Sodium-dependent serotonin transporter (Homo sapiens, UniProt P31645); assay: Inhibition of serotonin reuptake at human SERT expressed in HEK293 cells coexpressing macrophage scavenger receptor; format: cell-based
Chain of Sodium-dependent serotonin transporter (P31645 whole entry): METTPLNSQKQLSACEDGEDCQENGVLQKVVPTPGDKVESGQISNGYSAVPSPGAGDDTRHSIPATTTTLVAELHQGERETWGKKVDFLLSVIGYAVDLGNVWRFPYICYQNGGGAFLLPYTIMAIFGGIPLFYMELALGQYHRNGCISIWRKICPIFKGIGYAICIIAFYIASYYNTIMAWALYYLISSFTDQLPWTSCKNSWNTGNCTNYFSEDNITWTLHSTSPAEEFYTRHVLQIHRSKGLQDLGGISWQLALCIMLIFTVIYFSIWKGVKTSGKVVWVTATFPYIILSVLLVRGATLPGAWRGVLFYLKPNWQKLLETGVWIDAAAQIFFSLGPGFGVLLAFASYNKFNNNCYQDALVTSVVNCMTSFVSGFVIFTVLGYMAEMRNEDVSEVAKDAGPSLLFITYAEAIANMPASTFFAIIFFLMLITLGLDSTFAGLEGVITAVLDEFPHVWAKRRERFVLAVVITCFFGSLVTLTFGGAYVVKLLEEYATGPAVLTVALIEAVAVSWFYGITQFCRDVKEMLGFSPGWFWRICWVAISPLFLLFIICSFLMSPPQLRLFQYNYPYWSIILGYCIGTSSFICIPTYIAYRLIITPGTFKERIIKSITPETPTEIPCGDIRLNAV
How it was run: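 HEK-293 MSR cells grown in DMEM with 10% FCS, penicillin/streptomycin and 6 µg/mL Geneticin at 37 °C and 5% CO2. Cells transfected with a pcDNA3.1 human SERT plasmid and assayed for [3H]5-HT uptake.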

[4] = organism: Homo sapiens; assay: Selectivity ratio of Ki for human SERT to IC50 for human recombinant MPO-mediated LDL oxidation
How it was run: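 Ratio of two measured values. Recombinant human MPO (1 µg/mL) oxidised LDL (1000 µg/mL) in PBS pH 7.2 with 4 mM HCl and 100 µM H2O2 at 37 °C for 5 min. Oxidised LDL was detected by ELISA with Mab AG9 at 405 nm to give the IC50. hSERT was transiently expressed in HEK-293 MSR cells and assayed by [3H]5-HT uptake.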

[5] = test system: Rattus norvegicus; assay: Toxicity in Wistar Han rat assessed as occurrence of macroscopic liver lesions at 100 mg/kg, ip by necropsic analysis; format: organism-based; set-up: dose 100 mg/kg, route intraperitoneal; details: in vivo; how it was run: as §1
[6] = test system: Rattus norvegicus; assay: Toxicity in Wistar Han rat assessed as paralysis of hind limbs at 100 mg/kg, ip after 48 hrs; format: organism-based, Hindlimb; set-up: dose 100 mg/kg, route intraperitoneal; details: in vivo; how it was run: as §1
[7] = test system: Rattus norvegicus; assay: Toxicity in Wistar Han rat assessed as occurrence of piloerection at 100 mg/kg, ip after 48 hrs; format: organism-based; set-up: dose 100 mg/kg, route intraperitoneal; details: in vivo; how it was run: as §1
[8] = biological target: T1, Myeloperoxidase (Homo sapiens, UniProt P05164); assay: Inhibition of human recombinant MPO-mediated taurine chlorination after 5 mins by microplate assay; format: single protein
T1 sequence (P05164 whole entry): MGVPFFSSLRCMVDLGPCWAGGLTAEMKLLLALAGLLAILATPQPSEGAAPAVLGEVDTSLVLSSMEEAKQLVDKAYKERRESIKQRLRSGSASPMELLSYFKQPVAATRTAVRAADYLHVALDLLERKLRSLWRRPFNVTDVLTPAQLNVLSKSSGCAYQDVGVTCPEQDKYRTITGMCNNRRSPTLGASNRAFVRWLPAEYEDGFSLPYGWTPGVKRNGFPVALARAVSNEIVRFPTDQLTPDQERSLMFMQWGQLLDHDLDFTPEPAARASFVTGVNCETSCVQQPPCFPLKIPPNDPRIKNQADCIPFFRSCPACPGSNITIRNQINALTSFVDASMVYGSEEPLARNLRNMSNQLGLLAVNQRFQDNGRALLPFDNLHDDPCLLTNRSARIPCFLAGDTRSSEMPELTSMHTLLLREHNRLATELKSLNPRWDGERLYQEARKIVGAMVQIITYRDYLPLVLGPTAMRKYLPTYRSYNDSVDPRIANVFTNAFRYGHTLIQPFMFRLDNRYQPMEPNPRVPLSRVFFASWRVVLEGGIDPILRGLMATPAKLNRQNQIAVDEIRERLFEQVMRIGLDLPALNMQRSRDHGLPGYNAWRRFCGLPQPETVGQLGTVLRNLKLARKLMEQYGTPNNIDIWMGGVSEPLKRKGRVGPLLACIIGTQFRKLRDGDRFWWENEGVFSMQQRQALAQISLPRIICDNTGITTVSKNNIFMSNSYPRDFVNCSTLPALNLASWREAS
How it was run: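 Recombinant MPO (40 nM) in 10 mM phosphate pH 7.4 with 300 mM NaCl and 15 mM taurine, inhibitor up to 20 µM, 37 °C. Started with H2O2 (100 µM), stopped after 5 min with catalase. Taurine chloramine measured with thionitrobenzoic acid at 412 nm. IC50 taken from the absorbance–concentration curve; no H2O2 set as 100% inhibition, no inhibitor as 0%.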

[9] = biological target: T1, Myeloperoxidase; assay: Inhibition of human recombinant MPO-mediated LDL oxidation after 5 mins by ELISA
How it was run: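 Recombinant MPO (1 µg/mL) with human plasma LDL (1000 µg/mL; ultracentrifuged fraction 1.019–1.067 g/mL, desalted in PBS) in PBS pH 7.2 with 4 mM HCl and test compound at several concentrations. Reaction started with 100 µM H2O2 at 37 °C and stopped after 5 min on ice. Oxidized LDL read by ELISA: 200 ng/well LDL coated, Mab AG9 antibody, alkaline phosphatase anti-mouse IgG, p-nitrophenyl phosphate, A405 corrected at 655 nm.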

[10] = test system: Rattus norvegicus; assay: Toxicity in Wistar Han rat assessed as macroscopic muscle lesions at 1 to 100 mg/kg, ip by necropsic analysis; format: organism-based, Muscle tissue; set-up: dose 1-100 mg/kg, route intraperitoneal; details: in vivo
How it was run: (§2)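 Male Wistar Han rats (~285 g), 3 per group, received a single i.p. dose of 1, 10 or 100 mg/kg in alcohol/water 1:3 (v/v), with vehicle controls. Clinical signs were recorded daily. After 4 days, rats were killed by exsanguination, and liver, kidney, heart and muscle were examined grossly at necropsy.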

[11] = test system: Rattus norvegicus; assay: Toxicity in Wistar Han rat assessed as occurrence of piloerection at 100 mg/kg, ip after 24 hrs; format: organism-based; set-up: dose 100 mg/kg, route intraperitoneal; details: in vivo; how it was run: as §1
[12] = test system: Rattus norvegicus; assay: Toxicity in Wistar Han rat at 1 to 10 mg/kg, ip; format: organism-based; set-up: dose 1-10 mg/kg, route intraperitoneal; details: in vivo
How it was run: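 Male Wistar Han rats (~285 g), 3 per group, received a single i.p. injection of 1 or 10 mg/kg in alcohol/water 1:3 (v/v), with vehicle controls. Physical and clinical signs were recorded daily for 4 days, followed by exsanguination and gross necropsy.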

[13] = test system: Rattus norvegicus; assay: Toxicity in Wistar Han rat assessed as mortality at 1 to 100 mg/kg, ip; format: organism-based; set-up: dose 1-100 mg/kg, route intraperitoneal; details: in vivo
[14] = test system: Rattus norvegicus; assay: Toxicity in Wistar Han rat assessed as prostarted posture at 100 mg/kg, ip after 24 hrs; format: organism-based; set-up: dose 100 mg/kg, route intraperitoneal; details: in vivo; how it was run: as §1
[15] = test system: Rattus norvegicus; assay: Toxicity in Wistar Han rat assessed as macroscopic kidney lesions at 1 to 100 mg/kg, ip by necropsic analysis; format: organism-based; set-up: dose 1-100 mg/kg, route intraperitoneal; details: in vivo; how it was run: as §2
[16] = test system: Rattus norvegicus; assay: Toxicity in Wistar Han rat assessed as macroscopic heart lesions at 1 to 100 mg/kg, ip by necropsic analysis; format: organism-based; set-up: dose 1-100 mg/kg, route intraperitoneal; details: in vivo; how it was run: as §2
[17] = test system: Rattus norvegicus; assay: Toxicity in Wistar Han rat assessed as macroscopic liver lesions at 1 to 100 mg/kg, ip by necropsic analysis; format: organism-based; set-up: dose 1-100 mg/kg, route intraperitoneal; details: in vivo; how it was run: as §2

## NCCSCCc1c[nH]c2c(F)cccc12
[1]
  Activity: Non-toxic
[2]
  Activity: Non-toxic
[3]; read-out: Ki
  Ki: 24 nM
[4]
  Ratio: 8
[5]
  Activity: Toxic
[6]
  Activity: Toxic
[7]
  Activity: Toxic

## NCCc1c[nH]c2ccccc12 [TRYPTAMINE]
[8]; read-out: IC50
  IC50: 770 nM

## N#CSCCCc1c[nH]c2ccc(F)cc12
[4]
  Ratio: 42

## OCCNCCCc1c[nH]c2ccc(F)cc12
[9]; read-out: IC50
  IC50: 43 nM
[3]; read-out: Ki
  Ki: 62 nM
[8]; read-out: IC50
  IC50: 10 nM
[4]
  Ratio: 6.2

## NCCCc1c[nH]c2ccc(C(=O)O)cc12
[9]
  IC50: Not Active
[3]; hek293
  Ki: Not Active
[8]
  IC50: Not Active

## NCCCc1c[nH]c2c(F)cccc12
[9]; read-out: IC50
  IC50: 26 nM
[3]; read-out: Ki
  Ki: 24 nM
[8]; read-out: IC50
  IC50: 24 nM
[4]
  Ratio: 1

## N#CCCCc1c[nH]c2ccc(C(=O)O)cc12
[9]
  IC50: Not Active
[3]; hek293
  Ki: Not Active
[8]
  IC50: Not Active

## NCCCCc1c[nH]c2ccc(C(=O)O)cc12
[9]
  IC50: Not Active
[3]; hek293
  Ki: Not Active
[8]
  IC50: Not Active

## CCN(CCCc1c[nH]c2ccc(F)cc12)S(C)(=O)=O
[3]; read-out: Ki
  Ki: 12 nM
[8]; read-out: IC50
  IC50: 37 nM
[4]
  Ratio: 0.3

## NCCSCCCc1c[nH]c2c(F)cccc12
[9]; read-out: IC50
  IC50: > 100 nM
[3]; read-out: Ki
  Ki: 539 nM
[8]; read-out: IC50
  IC50: > 100 nM

## NC(=O)CCc1c[nH]c2c(F)cccc12
[9]; read-out: IC50
  IC50: 64 nM
[8]; read-out: IC50
  IC50: 271 nM

## NC(=O)CCCCc1c[nH]c2ccc(F)cc12
[9]; read-out: IC50
  IC50: 43 nM
[8]; read-out: IC50
  IC50: 39 nM

## NCCCCc1c[nH]c2c(F)cccc12
[3]; read-out: Ki
  Ki: 8 nM
[4]
  Ratio: 1.3

## NCCc1c[nH]c2ccc(O)cc12 [SEROTONIN]
[8]
  IC50: Not Active

## OCCNCCc1c[nH]c2ccc(F)cc12
[9]; read-out: IC50
  IC50: 31 nM
[3]; read-out: Ki
  Ki: 10 nM
[8]; read-out: IC50
  IC50: 10 nM
[4]
  Ratio: 1

## N[C@@H](Cc1ccc(O)cc1)C(=O)O [TYROSINE]
[8]
  IC50: Not Active

## NC(=O)CCc1c[nH]c2ccc(F)cc12
[9]; read-out: IC50
  IC50: 34 nM
[8]; read-out: IC50
  IC50: 132 nM

## NCCSCCCc1c[nH]c2ccc(F)cc12
[3]; read-out: Ki
  Ki: 0.9 nM
[8]; read-out: IC50
  IC50: 35 nM
[4]
  Ratio: 0.02

## CCN(CCc1c[nH]c2ccc(F)cc12)S(C)(=O)=O
[4]
  Ratio: 12

## CCSCCc1c[nH]c2ccc(F)cc12
[9]; read-out: IC50
  IC50: > 100 nM
[3]; hek293
  Ki: Not Active
[8]; read-out: IC50
  IC50: > 100 nM

## CCSCCCc1c[nH]c2ccc(F)cc12
[9]; read-out: IC50
  IC50: > 100 nM
[3]; hek293
  Ki: Not Active
[8]; read-out: IC50
  IC50: > 100 nM

## CCNC(=O)CCCc1c[nH]c2ccc(F)cc12
[9]; read-out: IC50
  IC50: 243 nM
[8]; read-out: IC50
  IC50: 182 nM

## NCC(N)CCc1c[nH]c2ccc(F)cc12 (stereo not given)
[9]; read-out: IC50
  IC50: 26 nM
[3]; read-out: Ki
  Ki: 12 nM
[8]; read-out: IC50
  IC50: 60 nM
[4]
  Ratio: 0.2

## NC(=O)CCCCc1c[nH]c2c(F)cccc12
[9]; read-out: IC50
  IC50: 44 nM
[8]; read-out: IC50
  IC50: 34 nM

## NC(=O)CCCc1c[nH]c2ccc(F)cc12
[10]
  Activity: Non-toxic
[11]
  Activity: Toxic
[12]
  Activity: Non-toxic
[8]; read-out: IC50
  IC50: 18 nM
[13]
  Activity: Non-toxic
[14]
  Activity: Toxic
[4]
  Ratio: 35
[15]
  Activity: Non-toxic
[16]
  Activity: Non-toxic
[17]
  Activity: Non-toxic

## CCCc1c[nH]c2ccc(F)cc12
[9]; read-out: IC50
  IC50: > 100 nM
[3]; hek293
  Ki: Not Active
[8]; read-out: IC50
  IC50: > 100 nM

## N#CCCCc1c[nH]c2ccc(F)cc12
[9]; read-out: IC50
  IC50: 72 nM
[3]; read-out: Ki
  Ki: 184 nM
[8]; read-out: IC50
  IC50: 63 nM
[4]
  Ratio: 2.9

## Fc1ccc2[nH]cc(CCCNCc3ccccc3)c2c1
[9]; read-out: IC50
  IC50: 30 nM
[3]; read-out: Ki
  Ki: 53 nM
[8]; read-out: IC50
  IC50: 13 nM
[4]
  Ratio: 4.1

## NCCc1c[nH]c2c(F)cccc12
[9]; read-out: IC50
  IC50: 28 nM
[3]; read-out: Ki
  Ki: 29 nM
[8]; read-out: IC50
  IC50: 29 nM
[4]
  Ratio: 1

## NCCSCCc1c[nH]c2ccc(F)cc12
[3]; read-out: Ki
  Ki: 2.3 nM
[4]
  Ratio: 0.6

## Fc1ccc2[nH]cc(CCCN3CCN(c4ccccc4)CC3)c2c1
[9]; read-out: IC50
  IC50: 60 nM
[3]; read-out: Ki
  Ki: 36 nM
[8]; read-out: IC50
  IC50: 22 nM
[4]
  Ratio: 1.6
